Compound activity from PubChem.
EBNA-1 inhibitor = blocks EBNA-1 binding to DNA. AID 1950. EBNA-1 DNA binding, fluorescence polarization. inhibition, % at 14.8 µM. 300,000 tested, 0.34% active; in the data active means inhibition above about 28%
ARFGAP1 inhibitor = inhibitors of rat ARFGAP1; Arfgap1-stimulated ARF1 GTP hydrolysis, GDP FP detection; 360,000 tested, 0.26% active; Q62848; inhibition, % at 16.5 µM; AID 651572;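 active means inhibition above a per-plate limit, mean inhibition of low control wells plus 3 SD, cut at about 25% in these data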;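 further: 0% = DMSO wells with enzyme and 100% = wells lacking Arfgap1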
Target sequence (Q62848 1-136 limits assumed): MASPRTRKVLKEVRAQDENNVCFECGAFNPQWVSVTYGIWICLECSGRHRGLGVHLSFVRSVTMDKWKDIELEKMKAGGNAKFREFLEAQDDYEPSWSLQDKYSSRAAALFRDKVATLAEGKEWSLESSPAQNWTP
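Assay system: Rat Arfgap1 GAP domain (His6, aa 1-136), purified enzyme | Buffer or medium: HEPES 25 mM pH 7.5, NaCl 150 mM, MgCl2, DTT | Schedule: GTP hydrolysis reaction 2 h at 25 °C | Signal: FP of antibody-bound GDP Alexa 633 tracer, ex 620/em 688 nm | Measure: Percent inhibition of Arfgap1-stimulated GTP hydrolysis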
ASAP1 GAP inh = blocks human ASAP1-stimulated Arf1 GTP hydrolysis; GDP FP detection; AID 624377; inhibition, % at 16.5 µM; 360,000 tested, 0.19% active; Q9ULH1; in the data active means inhibition above about 25%;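 further: 0% = vehicle with enzyme and substrate and 100% = no enzyme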
ZTA counter = ZTA (EBV) inhibition in EBNA-1 counter-screen; ZTA-DNA binding, fluorescence polarization; inhibition, % at 11 µM; P03206; 320,000 tested, 0.15% active; in the data active means inhibition above about 33%
Target sequence (P03206 whole entry, looked up): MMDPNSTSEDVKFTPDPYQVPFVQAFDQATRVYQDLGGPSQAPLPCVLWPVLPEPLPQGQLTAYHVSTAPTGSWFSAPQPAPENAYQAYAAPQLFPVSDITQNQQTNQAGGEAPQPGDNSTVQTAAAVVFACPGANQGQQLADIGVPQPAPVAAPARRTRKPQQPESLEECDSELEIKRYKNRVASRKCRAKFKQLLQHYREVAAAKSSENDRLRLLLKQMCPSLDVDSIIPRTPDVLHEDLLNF
EBNA-1 inh conf = EBNA-1 (EBV) inhibition, confirmation | shares compounds with EBNA-1 inhibitor | Recombinant EBNA-1 DBD, Cy5-DNA fluorescence polarization | inhibition, % at 14.8 µM | 830 tested, 35% active | AID 2292;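 active means mean inhibition across replicates above a set limit taken from the earlier primary screen, cut at about 28% in these data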;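 further: plate controls were EBNA-1 protein with DMSO for no effect and wells lacking EBNA-1 for full effect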
ZTA DNA inh trip = counter-screen for EBNA-1 inhibitors: Epstein-Barr virus ZTA inhibitors, triplicate; inhibition, % at 11.1 µM; 830 tested, under 10 active; shares compounds with EBNA-1 inhibitor; Zta-ZRE DNA binding, Cy5 fluorescence polarization; AID 2328;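 active means mean inhibition over triplicates above a set limit taken from the primary EBNA-1 screen, cut at about 37% in these data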;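 further: purified full length Zta protein with Cy5 labeled ZRE DNA probe; 0% = Zta with DMSO and 100% = wells lacking Zta protein; inhibitors lower polarization by freeing the labeled DNA probe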
An asterisk follows results filed as active; / = not tested or not shown. In the library only some 0.75% were active in any assay of this set; here they are far more common.

SMILES	EBNA-1 inhibitor	ARFGAP1 inhibitor	ASAP1 GAP inh	ZTA counter	EBNA-1 inh conf	ZTA DNA inh trip
NC(=O)[C@@H]1CCCN1C(=O)[C@@H](Cc1ccccc1)NC(=O)[C@H]1O[C@@H](n2ccc(N)nc2=O)[C@H](O)[C@@H]1O	/	8	3	/	/	/
COc1ccc(C(=O)NNC(=O)CSc2nnc(COc3ccc4ccccc4c3)n2C)cc1	82*	16	2	-1	36*	1
COc1cc(C(=O)OCC(=O)Nc2cc(C)on2)ccc1OCc1ccccc1Cl	-3	-7	8	-8	/	/
CCOC(=O)CN(C(=O)CSc1nnc2c(n1)[nH]c1ccccc12)c1ccccc1	40*	10	-6	4	-6	-6
O=C(Nc1ccc(N2CCN(c3ccc(C(F)(F)F)cn3)CC2)nc1)c1cccs1	39*	1	3	2	14	-3
Cc1ccc(S(=O)(=O)NCC2CCC(C(=O)NC3CCCCC3)CC2)cc1 (configuration not stated)	49*	4	-10	1	39*	3
CCN(CC)S(=O)(=O)c1cc(NC(=O)CSc2nc3c(cc2C#N)C(=O)CC(C)(C)C3)ccc1C	32*	8	-7	10	-8	-12
CN(Cc1ccccc1)S(=O)(=O)c1ccc(Cl)c(C(=O)NCc2ccc3c(c2)OCO3)c1	37*	-3	3	10	-8	4
CC(C)[C@@H](C)/C=C/[C@@H](C)[C@H]1CC[C@@H]2[C@]1(C)CCC1[C@]23C=C[C@]2(C[C@@H](O)CC[C@]12C)N(c1ccc(Br)cn1)O3 (some centres not stated)	/	0	-13	/	/	/
C=CC[C@]1(c2ccccc2)C(=O)N2C[C@H]3CON(C)[C@H]3C[C@H]2c2ccccc21	/	4	3	/	/	/
CCCCNC(=O)C1C(c2ccc(C(F)(F)F)cc2)=Nc2ccccc2N1C(=O)c1cccc(C(F)(F)F)c1 (configuration not stated)	/	1	0	/	/	/
COC(=O)c1cc2c(c3c4cc(C)ccc4n(C(=O)c4ccccc4)c13)C(=O)N(Cc1ccccc1)C2	/	-2	-2	/	/	/
Cn1c(NC(=O)c2cccc(Cn3cc(Cl)cn3)c2)nc2ccccc21	41*	6	-13	10	34*	-3
O=c1[nH]c(/C=C/c2ccc(Br)cc2)nc2c1cnn2-c1ccccc1	-1	/	/	-4	/	/
Cc1cccc(C)c1NC(=O)COC(=O)COc1ccc2c(C)cc(=O)oc2c1	-15	-4	2	-20	/	/
Cc1cc(Br)c2nc(-c3cccc(Br)c3)c(Cc3cccc(Cl)c3)n2c1	/	-1	9	/	/	/
CO/C([O-])=N/c1c[n+](-c2ccc(Cl)cc2)no1	39*	6	-2	7	-6	-6
COCCN1Cc2cc(C(=O)OC)c3c(c2C1=O)c1cc(F)ccc1n3S(=O)(=O)c1cccc(C)c1	/	12	-4	/	/	/
COc1cc(NC(=O)C2Cc3ccccc3CN2S(C)(=O)=O)cc(OC)c1 (configuration not stated)	38*	3	5	-5	7	7
Cc1ccc(NC(=O)CSc2ccc(-c3ccccn3)nn2)cc1F	36*	-7	-6	1	53*	7
Cc1ccccc1OCc1nnc(SCC(=O)Nc2ccc3nc(SCC(=O)Nc4ccccc4)sc3c2)n1C	44*	4	-9	-16	43*	12
O=C(N/N=C\c1ccc(CNS(=O)(=O)c2ccc(Cl)cc2)o1)C(=O)Nc1ccc(Oc2ccccc2)cc1	29*	12	10	7	30*	-1
CCCCOCCCNC(=O)C[C@H]1C[C@@]2(C(=O)OC)C(=C[C@H](COCc3ccccc3)O[C@@H]2C)N(CCC2=CCCCC2)C1=O	/	-6	2	/	/	/
Cn1cc(-c2coc3c(C(=O)Nc4ccccc4)cccc23)cn1	/	5	9	/	/	/
CCCN(C(=O)CCc1cn(CCC)c2ccccc12)c1ccc(Oc2cccnc2)cc1	/	2	-6	/	/	/
SMILES	EBNA-1 inhibitor	ARFGAP1 inhibitor	ASAP1 GAP inh	ZTA counter	EBNA-1 inh conf	ZTA DNA inh trip
O=C(COC(=O)c1ccc(O)cc1)Nc1cc(S(=O)(=O)N2CCOCC2)ccc1Cl	/	0	8	10	/	/
CCN(CC)S(=O)(=O)c1ccc(C(=O)NN(C)C2=NS(=O)(=O)c3ccccc32)cc1	36*	-3	-3	-2	2	-11
Cc1ccccc1NC(=O)Cn1c(=O)n(Cc2ccccc2)c(=O)c2c(C)c(C)sc21	37*	1	-1	2	26	-4
CCOC(=O)c1sc(Nc2ccccc2)nc1C	-3	-10	6	-15	/	/
O=C(CCSc1nc2ccccc2s1)N/N=C/c1c(O)ccc2ccccc12	48*	8	6	21	6	8
Cc1cc2c(cc1S(=O)(=O)N1CCCCC1)OCC(=O)N2	5	0	-2	-2	/	/
COc1ccc(C(=O)Nc2ccccc2C(=O)NC(Cc2ccc(O)cc2)C(=O)NNC(=O)c2ccccc2)cc1 (configuration not stated)	82*	-10	8	-16	-8	-10
CNS(=O)(=O)c1cccc(C(=O)OCC(=O)Nc2ccc(-c3nc4ccc(C)cc4s3)cc2)c1	103*	/	/	23	81*	26
O=[N+]([O-])c1ccc2c(c1)CCCO[C@]21O[C@H](CCO)C[C@H](O)[C@H]1O	/	2	-5	/	/	/
CC(=O)CCc1c(C)nc2ccc(C(=O)O)cc2c1Cl	31*	0	-5	8	-13	-22
COC(=O)c1cc(Nc2cc(C)c3ccc(O)cc3n2)cc(C(=O)OC)c1	39*	-1	-7	-9	48*	3
Nc1[nH]c(C(=O)c2ccccc2)c(-c2ccccc2Br)c1C(=O)NCCc1c[nH]c2ccccc12	/	12	4	/	/	/
CCc1c(C)sc2nc(SCC(=O)Nc3cc(C)on3)n(CCOC)c(=O)c12	34*	3	-8	9	12	-13
CC(C)(C)c1ccc(C#C[C@@H]2C=C[C@H](O)[C@@H](COC(=O)Nc3ccccc3)O2)cc1	/	9	-1	/	/	/
O=C(NCCC1=CCCCC1)C1CCC(CNc2nc(=S)[nH]c3ccccc23)CC1 (configuration not stated)	32*	-18	8	8	24	-4
CCCN(CC(=O)Nc1ccc(C(N)=O)cc1)CC(=O)Nc1ccc(Cl)cc1Cl	29*	0	14	0	10	7
Cc1ccc(-n2c(O)c(C=Nc3ccc4c(c3)OCO4)c3ccccc3c2=O)cc1C	-1	5	4	15	/	/
CCOc1ccccc1N(CC(=O)Nc1ccc(OC)cc1)S(=O)(=O)c1ccccc1	28*	1	5	-12	-3	-3
CCc1nnc(NC(=O)CSc2ccc(-c3nc4ccccc4[nH]3)cn2)s1	58*	7	3	14	53*	0
CCCC(=O)NC(=S)Nc1ccc(C(C)=O)cc1	-8	13	5	-7	/	/
CNC(=S)NNC(=O)c1sccc1OCc1cccc(C(F)(F)F)c1	35*	6	4	1	65*	5
C=CCNC(=S)Nc1c(C(=O)OC)[nH]c2cc(OC)ccc12	29*	-3	-5	15	7	1
Nc1c(C(=O)Nc2ccc3c(c2)OCCO3)nnn1Cc1cccc(F)c1	35*	3	2	7	87*	0
